Experiment [1] concerns the target T1, Calcitonin receptor (Homo sapiens) (UniProt P30988).
T1 sequence (whole entry): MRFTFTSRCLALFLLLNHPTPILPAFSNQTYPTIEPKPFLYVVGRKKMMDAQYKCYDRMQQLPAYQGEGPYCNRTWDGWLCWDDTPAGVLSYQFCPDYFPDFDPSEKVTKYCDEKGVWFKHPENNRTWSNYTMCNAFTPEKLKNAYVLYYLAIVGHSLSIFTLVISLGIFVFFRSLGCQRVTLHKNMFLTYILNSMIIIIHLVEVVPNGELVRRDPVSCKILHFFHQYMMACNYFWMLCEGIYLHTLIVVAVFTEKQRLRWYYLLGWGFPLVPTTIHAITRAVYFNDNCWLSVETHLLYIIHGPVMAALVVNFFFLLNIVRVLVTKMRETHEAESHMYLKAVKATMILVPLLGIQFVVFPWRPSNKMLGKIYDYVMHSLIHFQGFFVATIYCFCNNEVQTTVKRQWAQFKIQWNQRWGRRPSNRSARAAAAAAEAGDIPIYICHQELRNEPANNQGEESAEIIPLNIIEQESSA

The target in experiment [2] is T2, Calcitonin receptor (Rattus norvegicus) (UniProt P32214).
T2 sequence (whole entry): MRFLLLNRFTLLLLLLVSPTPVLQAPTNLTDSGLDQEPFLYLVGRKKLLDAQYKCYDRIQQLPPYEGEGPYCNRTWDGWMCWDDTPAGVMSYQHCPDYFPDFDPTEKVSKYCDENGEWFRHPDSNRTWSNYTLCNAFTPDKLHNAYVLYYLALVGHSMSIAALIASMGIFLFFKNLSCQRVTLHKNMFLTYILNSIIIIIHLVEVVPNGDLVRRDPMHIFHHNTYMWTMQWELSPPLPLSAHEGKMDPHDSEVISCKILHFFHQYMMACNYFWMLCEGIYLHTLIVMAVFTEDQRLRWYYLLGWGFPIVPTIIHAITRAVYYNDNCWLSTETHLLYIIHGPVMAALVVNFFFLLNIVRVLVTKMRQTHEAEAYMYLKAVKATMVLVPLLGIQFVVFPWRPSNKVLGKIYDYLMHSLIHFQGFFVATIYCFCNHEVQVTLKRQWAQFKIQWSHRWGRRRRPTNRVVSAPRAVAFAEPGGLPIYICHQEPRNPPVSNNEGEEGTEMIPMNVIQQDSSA
In words: Affinity for calcitonin receptor of rat brain relative to [125I]-salmon calcitonin. In outline: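 Male Sprague–Dawley rat (250–350 g) brain membranes (~0.63 mg protein/tube) were shaken on ice for 30 min with 10 pM final [125I-Tyr22]sCT and competitor in 50 mM Tris-HCl pH 7.4 with 34 μM bacitracin. Tubes were centrifuged and the pellets washed, SDS-solubilized and scintillation counted. Nonspecific binding was taken with 1 μM sCT. IC50 came from probit analysis, and relative affinity set sCT = 100%.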

Take `CC[C@H](C)[C@H](NC(=O)[C@H](C)NC(=O)[C@@H](NC(=O)[C@H](CCC(N)=O)NC(=O)[C@H]1CCCN1C(=O)[C@H](Cc1ccccc1)NC(=O)[C@@H](N[C@@H](Cc1c[nH]cn1)C(=O)NC(CCCCN)C(=O)[C@@H]1CCCN1C(=O)[C@H](CC(N)=O)NC(=O)[C@H](Cc1ccccc1)NC(=O)[C@H](CC(=O)O)NC(=O)[C@H](CCC(N)=O)NC(=O)[C@@H](NC(=O)[C@H](Cc1ccc(O)cc1)NC(=O)[C@@H](NC(=O)CNC(=O)[C@H](CC(C)C)NC(=O)[C@H](CCSC)NC(=O)[C@H](CS)NC(=O)[C@@H](NC(=O)[C@H](CO)NC(=O)[C@H](CC(C)C)NC(=O)[C@H](CC(N)=O)NC(=O)CNC(=O)[C@@H](N)CS)[C@@H](C)O)[C@@H](C)O)[C@@H](C)O)[C@@H](C)O)[C@@H](C)O)C(=O)NCC(=O)N[C@H](C(=O)NCC(=O)N[C@@H](C)C(=O)N1CCC[C@@H]1C(N)=O)C(C)C` (stereo partly drawn): the ED50 in experiment [1] is 104 nM. Also, the Relative affinity in experiment [2] is less than 0.0075.

For `CC(C)C[C@H](NC(=O)[C@H](CCCCN)NC(=O)CNC(=O)[C@H](CC(C)C)NC(=O)[C@@H](NC(=O)[C@H](CS)NC(=O)[C@@H](NC(=O)[C@H](CO)NC(=O)[C@H](CC(C)C)NC(=O)[C@H](CC(N)=O)NC(=O)[C@H](CO)NC(=O)[C@@H](N)CS)[C@@H](C)O)C(C)C)C(=O)N[C@@H](CO)C(=O)N[C@@H](CCC(N)=O)C(=O)N[C@@H](CCC(=O)O)C(=O)N[C@@H](CC(C)C)C(=O)N[C@@H](Cc1c[nH]cn1)C(=O)N[C@@H](CCCCN)C(=O)N[C@@H](CC(C)C)C(=O)N[C@@H](CCC(N)=O)C(=O)N[C@H](C(=O)N[C@@H](Cc1ccc(O)cc1)C(=O)N1CCC[C@@H]1C(=O)N[C@@H](CCCN=C(N)N)C(=O)N[C@H](C(=O)N[C@@H](CC(N)=O)C(=O)N[C@H](C(=O)NCC(=O)N[C@@H](CO)C(=O)NCC(=O)N[C@H](C(=O)N1CCC[C@@H]1C(N)=O)[C@@H](C)O)[C@@H](C)O)[C@@H](C)O)[C@@H](C)O`, the ED50 in experiment [1] turned out to be 0.115 nM. Besides, the Relative affinity in experiment [2] amounted to 100.

As for `CC[C@H](C)[C@H](NC(=O)[C@H](C)NC(=O)[C@@H](NC(=O)[C@H](CCC(N)=O)NC(=O)[C@H]1CCCN1C(=O)[C@H](Cc1ccccc1)NC(=O)[C@@H](NC(Cc1c[nH]cn1)C(=O)N[C@@H](Cc1ccccc1)C(=O)[C@H](CCCCN)NC(=O)[C@H](CC(N)=O)NC(=O)[C@H](Cc1ccccc1)NC(=O)[C@H](CC(=O)O)NC(=O)[C@H](CCC(N)=O)NC(=O)[C@@H](NC(=O)[C@H](Cc1ccc(O)cc1)NC(=O)[C@@H](NC(=O)CNC(=O)[C@H](CC(C)C)NC(=O)[C@H](CCSC)NC(=O)[C@H](CS)NC(=O)[C@@H](NC(=O)[C@H](CO)NC(=O)[C@H](CC(C)C)NC(=O)[C@H](CC(N)=O)NC(=O)CNC(=O)[C@@H](N)CS)[C@@H](C)O)[C@@H](C)O)[C@@H](C)O)[C@@H](C)O)[C@@H](C)O)C(=O)NCC(=O)N[C@H](C(=O)NCC(=O)N[C@@H](C)C(=O)N1CCC[C@@H]1C(N)=O)C(C)C` (stereo partly drawn), the ED50 in experiment [1] came out at 0.6 nM. For the same compound, the Relative affinity in experiment [2] turned out to be 0.015.

In the case of `CCCC[C@H](NC(=O)[C@H](Cc1c[nH]cn1)NC(=O)[C@H](CC(C)C)NC(=O)[C@H](CCCCN)NC(=O)[C@H](CC(N)=O)NC(=O)[C@H](CC(C)C)NC(=O)[C@H](CCC(=O)O)NC(=O)[C@H](CCC(N)=O)NC(=O)[C@H](CO)NC(=O)[C@H](CC(C)C)NC(=O)[C@H](CCCCN)NC(=O)CNC(=O)[C@H](CC(C)C)NC(=O)[C@@H](NC(=O)[C@H](CS)NC(=O)[C@@H](NC(=O)[C@H](CO)NC(=O)[C@H](CC(C)C)NC(=O)[C@H](CC(N)=O)NC(=O)[C@H](CO)NC(=O)[C@@H](N)CS)[C@@H](C)O)C(C)C)C(=O)N[C@@H](Cc1ccc(O)cc1)C(=O)N1CCC[C@@H]1C(=O)N[C@@H](CCCN=C(N)N)C(=O)N[C@H](C(=O)N[C@@H](CC(N)=O)C(=O)N[C@H](C(=O)NCC(=O)N[C@@H](CO)C(=O)NCC(=O)N[C@H](C(=O)N1CCC[C@@H]1C(N)=O)[C@@H](C)O)[C@@H](C)O)[C@@H](C)O`, the ED50 in experiment [1] worked out at 0.046 nM. The Relative affinity in experiment [2] was 92.

The record behind these values is ChEMBL document CHEMBL1135734, “Side-chain lactam-bridge conformational constraints differentiate the activities of salmon and human calcitonins and reveal a new design concept for potent calcitonin analogues” (J Med Chem, 2002).
